Data from ChEMBL document CHEMBL4819003, “Optimization of novel oxidative DIMs as Nur77 modulators of the Nur77-Bcl-2 apoptotic pathway” (Eur J Med Chem, 2021).
Activity calls are given as the source filed them. The rule behind the calls is not given here.

Experiments:
[1] = Half life in male Sprague-Dawley rat at 5 mg/kg, po measured for 36 hrs by LC-MS/MS analysis; assay type: ADME, organism-based; details: in vivo
[2] = AUC (0 to t) in male Sprague-Dawley rat at 0.5 mg/kg, iv measured for 36 hrs by LC-MS/MS analysis; assay type: ADME, organism-based; parameters: time 36 hrs, dose 0.5 mg/kg; details: in vivo
Procedure, shortened: (§1)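 Sprague-Dawley rats (200–220 g), three per sex per route, were dosed at 0.5 mg/kg IV or 5 mg/kg PO in DMSO/Tween-80/water (1:5:94). Heparinized blood was drawn from 5 min to 36 h after IV dosing and from 1 h to 36 h after oral dosing. Plasma was deproteinized with methanol (2% HCl) plus carbamazepine internal standard, measured by LC-MS/MS, and reported as mean ± SD.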

[3] = MRT(0 to t) in female Sprague-Dawley rat at 0.5 mg/kg, iv measured for 36 hrs by LC-MS/MS analysis; assay type: ADME, organism-based; details: in vivo
[4] = Tmax in male Sprague-Dawley rat at 5 mg/kg, po measured for 36 hrs by LC-MS/MS analysis; assay type: ADME, organism-based; details: in vivo
Procedure, shortened: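 Sprague-Dawley rats (200–220 g), three males and three females per route group. Dosed 5 mg/kg orally or 0.5 mg/kg IV as a solution in DMSO/T-80/H2O (1:5:94 by volume). Heparinized blood was drawn from 5 min to 36 h after IV and 1–36 h after oral dosing. Plasma was protein-precipitated with methanol (2% HCl) plus carbamazepine internal standard and assayed by LC-MS/MS. Parameters were taken from concentration-time data; n = 3 per sex, mean ± SD.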

[5] = AUC (0 to t) in male Sprague-Dawley rat at 5 mg/kg, po measured for 36 hrs by LC-MS/MS analysis; assay type: ADME, organism-based; parameters: dose 5 mg/kg, time 36 hrs; details: in vivo; procedure, shortened: as §1
[6] = Clearance in female Sprague-Dawley rat at 0.5 mg/kg, iv measured for 36 hrs by LC-MS/MS analysis; assay type: ADME, organism-based; details: in vivo
[7] = MRT(0 to t) in male Sprague-Dawley rat at 0.5 mg/kg, iv measured for 36 hrs by LC-MS/MS analysis; assay type: ADME, organism-based; details: in vivo
[8] = target: T1, Nuclear receptor subfamily 4immunitygroup A member 1 (Homo sapiens, UniProt P22736); test: Modulation of Myc-Nur77 (unknown origin) transfected in human HEK293T cells co-transfected with Flag-tagged Bcl2 assessed as interaction of Nur77 with Bcl2 at 0.5 uM measured after 1 to 3 hrs by co-immunoprecipitation assay; assay type: cell-based; details: filed as modulator, time 1-3 hrs
Procedure, shortened: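 HEK293T cells cotransfected with Flag-Bcl-2 and Myc-Nur77 were treated with or without 0.5 μM compound over the indicated times. They were lysed in Triton X-100 buffer with protease inhibitors; 5% of lysate was kept as input. Lysate was immunoprecipitated with anti-Flag at 4 °C for 12 h, then protein A-Sepharose for 3 h, washed three times in PBS and western blotted.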

MDA-MB-231 [9] = test: Induction of apoptosis in human MDA-MB-231 cells assessed as PARP cleavage at 0.5 uM measured after 6 hrs by western blot assay; assay type: functional, cell-based
Procedure, shortened: (§2)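 Cells exposed to 0.5 µM for 6 h. Lysates resolved by SDS-PAGE and blotted to PVDF, blocked in 5% milk/TBST, probed with primary antibodies at 1:1000, ECL detection. Apoptosis scored as the densitometric ratio of cleaved PARP band to intact PARP band; mean ± SD, n = 3.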

[10] = Clearance in male/female Sprague-Dawley rat at 0.5 mg/kg, iv measured for 36 hrs by LC-MS/MS analysis; assay type: ADME, organism-based; details: both, in vivo
[11] = Oral bioavailability in male/female Sprague-Dawley rat at 5 mg/kg measured for 36 hrs by LC-MS/MS analysis; assay type: ADME, organism-based; details: both, in vivo
Procedure, shortened: (§3)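 Sprague-Dawley rats (200–220 g), four per route group (2 male, 2 female), given 0.5 mg/kg IV or 5 mg/kg orally in DMSO/T-80/H2O (1:5:94). Heparinized blood was sampled at 5 min–36 h after IV and at 0.5, 1, 3, 4, 6, 8, 10, 12, 24 and 36 h after oral dosing. Plasma was methanol (2% HCl)-precipitated with carbamazepine internal standard and quantified by LC-MS/MS. Parameters reported as mean ± SD.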

[12] = target: T1, Nuclear receptor subfamily 4immunitygroup A member 1; test: Modulation of GFP-Nur77 (unknown origin) transfected in human HEK293T cells co-transfected with Flag-tagged Bcl2 assessed as interaction of Nur77 with Bcl2 in mitochondria at 0.5 uM measured after 2 hrs by confocal microscopy; details: filed as modulator
Procedure, shortened: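 HEK293T cells were lipofectamine-cotransfected with Flag-Bcl-2 and GFP-Nur77 or GFP-Nur77-LBD, then given 0.5 μM compound for 2 h. Cells were fixed in 4% paraformaldehyde, permeabilised with 0.1% Triton X-100, blocked in 1% BSA and stained with anti-Flag plus DAPI. Mitochondrial colocalisation with Bcl-2 was read by confocal microscopy.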

[13] = Selectivity index, ratio of IC50 for human MCF-10A cells to IC50 for human MDA-MB-231 cells; assay type: toxicity; details: MCF-10A cells versus MDA-MB-231 cells, read-out: Ratio IC50
SW-620 = test: Induction of apoptosis in human SW-620 cells assessed as PARP cleavage at 0.5 uM measured after 6 hrs by western blot assay; assay type: functional, cell-based; procedure, shortened: as §2
[14] = MRT(0 to t) in male/female Sprague-Dawley rat at 5 mg/kg, po measured for 36 hrs by LC-MS/MS analysis; assay type: ADME, organism-based; details: both, in vivo; procedure, shortened: as §3
[15] = Selectivity index, ratio of IC50 for human NCM460 cells to IC50 for human SW-620 cells
[16] = target: T1, Nuclear receptor subfamily 4immunitygroup A member 1; test: Modulation of Myc-Nur77 (unknown origin) transfected in human HEK293T cells assessed as induction of Myc-Nur77 mitochondrial targeting by measuring increase in Myc-Nur77 accumulation in mitochondria at 0.5 uM measured after 2 hrs by western blot analysis; details: filed as modulator
Procedure, shortened: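 HEK293T cells transfected with Myc-Nur77 were exposed to 0.5 μM compound for 2 h. Cells were homogenised in sucrose Buffer D; 500 g then 5000 g spins gave a mitochondrial pellet. Whole-cell and mitochondrial fractions were western blotted for Myc-Nur77, with PARP and Tom20 as fraction-purity markers.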

[17] = Cmax in male/female Sprague-Dawley rat at 5 mg/kg, po measured for 36 hrs by LC-MS/MS analysis; assay type: ADME, organism-based; parameters: route oral, time 36 hrs, dose 5 mg/kg; details: both, in vivo
MEF = test: Induction of apoptosis in mouse MEF cells deficient in Bcl2 assessed as PARP cleavage at 0.5 uM measured after 6 hrs by Western blot assay; assay type: functional, cell-based
Procedure, shortened: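 Wild-type, Nur77−/− or Bcl-2−/− mouse embryonic fibroblasts grown in DMEM with 10% FBS and treated with 0.5 µM for 6 h. PARP cleavage detected by western blot, primary antibodies at 1:1000, ECL.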

MDA-MB-231 [18] = test: Induction of apoptosis in human MDA-MB-231 cells assessed as PARP cleavage at 0.5 uM measured after 6 hrs by western blot assay relative to Di(1H-indol-3-yl)(4-(trifluoromethyl)phenyl)methylium methanesulfonate; assay type: functional
Procedure, shortened: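 MDA-MB-231 in DMEM with 10% FBS, 0.5 µM for 6 h, then PARP western blot with 1:1000 primary antibodies and ECL. Cleaved PARP/PARP band intensity ratio expressed relative to the reference methylium methanesulfonate, whose ratio was set to 1. Mean ± SD, n = 3.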

T1 sequence (P22736 whole entry): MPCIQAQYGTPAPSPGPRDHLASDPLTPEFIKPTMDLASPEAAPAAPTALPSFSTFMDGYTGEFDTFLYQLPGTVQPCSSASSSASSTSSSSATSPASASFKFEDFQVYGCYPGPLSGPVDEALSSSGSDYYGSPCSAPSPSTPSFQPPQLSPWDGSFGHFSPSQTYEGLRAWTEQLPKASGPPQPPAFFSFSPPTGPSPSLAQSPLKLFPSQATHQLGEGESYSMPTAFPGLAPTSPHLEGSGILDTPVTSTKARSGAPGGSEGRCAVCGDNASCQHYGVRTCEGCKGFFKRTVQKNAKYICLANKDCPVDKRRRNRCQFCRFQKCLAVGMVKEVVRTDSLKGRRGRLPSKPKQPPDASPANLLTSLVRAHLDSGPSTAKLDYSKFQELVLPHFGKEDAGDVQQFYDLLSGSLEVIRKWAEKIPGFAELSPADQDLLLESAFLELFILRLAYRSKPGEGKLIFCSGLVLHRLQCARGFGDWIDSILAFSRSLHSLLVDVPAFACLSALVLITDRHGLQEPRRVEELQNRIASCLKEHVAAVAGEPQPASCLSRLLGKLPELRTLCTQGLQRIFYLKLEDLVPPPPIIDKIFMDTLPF

half-life [1] [h]	AUC(0-t) at 36 h [2] [ng·h/mL]	MRT [3] [h]	Tmax [4] [h]	AUC(0-t) at 36 h [5] [ng·h/mL]	CL [6] [mL/min/kg]	MRT last at 36 h [7] [h]	Activity [8]	clearance [10] [mL/min/kg]	bioavailability [11] [%]	Activity [12]	MRT last at 36 h [14] [h]	Activity [16]	Cmax [17] [ng/mL]	Compound	Activity (MDA-MB-231 [9])	selectivity ratio [13]	Activity (SW-620)	Ratio IC50 [15]	Activity (MEF)	fold change (FC) (MDA-MB-231 [18])
5.28	1120	3.59	5.33	2250	4.67	4.31								CS(=O)(=O)[O-].FC(F)(F)c1ccc([C+](c2c[nH]c3ccccc23)c2c[nH]c3ccccc23)cc1						
							Active	17	14.6	Active	9.59	Active	57.9	CS(=O)(=O)[O-].Cn1cc([C+](c2ccc(C(F)(F)F)cc2)c2c[nH]c3ccccc23)c2ccccc21	Active	40	Active	50	inactive	8.93
